Measured values from ChEMBL document CHEMBL1151230, “Cytotoxic triterpenoids from Acridocarpus vivy from the Madagascar rain forest” (J Nat Prod, 2004).
In brackets after ≈: the same amount, converted by molar mass.

These compounds were tested on A2780 (assay: Cytotoxicity against human A2780 cells).
Type: functional, cell-based
Method in brief: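 Growth inhibition of the human ovarian cancer line A2780. IC50 is the concentration giving 50% inhibition of growth, reported in µg/mL. Actinomycin D served as positive control. Run at Virginia Polytechnic Institute following an earlier published procedure.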

Compound	IC50
CC1(C)C=C2[C@H]3CC[C@@H]4[C@@]5(C)CCC(=O)[C@](C)(C=O)[C@@H]5CC[C@@]4(C)[C@]3(C)CC[C@@]2(C(=O)O)CC1	0.7 µg/mL (≈ 1.49 µM)
CC1(C)C=C2[C@H]3CC[C@@H]4[C@@]5(C)CCC(=O)[C@](C)(CO)[C@@H]5CC[C@@]4(C)[C@]3(C)CC[C@@]2(C(=O)O)CC1	15.9 µg/mL (≈ 33.8 µM)
CC(=O)OC[C@@]1(C)C(=O)CC[C@@]2(C)[C@H]1CC[C@]1(C)[C@@H]2CC[C@@H]2C3=CC(C)(C)CC[C@]3(C(=O)O)CC[C@]21C	11.6 µg/mL (≈ 22.6 µM)
CC(=O)O[C@@H]1CC[C@]2(C)[C@H]3CC[C@@H]4C5=CC(C)(C)CC[C@]5(C(=O)O)CC[C@@]4(C)[C@]3(C)CC[C@H]2C1(C)C	15.3 µg/mL (≈ 30.7 µM)
COc1cc(O)c2c(=O)cc(-c3ccc(O)cc3)oc2c1 [GENKWANIN]	> 20 µg/mL
CC1(C)C=C2[C@H]3CC[C@@H]4[C@@]5(C)CCC(=O)C(C)(C)[C@@H]5CC[C@@]4(C)[C@]3(C)CC[C@@]2(C(=O)O)CC1 [MORONIC ACID]	13.1 µg/mL (≈ 28.8 µM)
CC1(C)CC[C@]2(C(=O)O)CC[C@]3(C)C(=CC[C@@H]4[C@@]5(C)CC[C@H](O)C(C)(C)[C@@H]5CC[C@]43C)[C@@H]2C1 [OLEANOLIC_ACID]	8 µg/mL (≈ 17.5 µM)
C[C@H]1[C@H](C)CC[C@]2(C(=O)O)CC[C@]3(C)C(=CC[C@@H]4[C@@]5(C)CC[C@H](O)C(C)(C)[C@@H]5CC[C@]43C)[C@H]12 [URSOLIC ACID]	9.2 µg/mL (≈ 20.1 µM)
COc1cc(O)c2c(=O)cc(-c3ccc(O)c(OC)c3)oc2c1 [VELUTIN]	> 20 µg/mL
